# Assay results pooled from the literature.
# Each line is one published result; the experiments were not run side by side.
# Target: SRSF protein kinase 1 (SRPK1, Homo sapiens, UniProt Q96SB4)
SMILES,observed,technique,tested at,remaining binding [%]
O=C(c1ccc(Nc2nccc(-c3cc4ccccc4s3)n2)cc1)N1CCC(N2CCCC2)CC1,binding,competition with immobilised ligand,1 µM,86
O=C(O)[C@H]1[C@H](Cn2nnc3ccccc3c2=O)CC[C@@H]1C(=O)c1ccc(OCCC2CCOCC2)cc1,cell-free assay,competition with immobilised ligand,1 µM,79
CNC(=O)[C@@H]1CC[C@@H](n2c(-c3ccc4cnccc4c3)nc3ccc(C(=O)NCc4cccc(C(N)=O)c4)cc32)C1,binding,competition with immobilised ligand,1 µM,79
C=CC(=O)N1CCC(C(=O)NCC(=O)N2CCN(c3nc(-c4cnc(N)nc4C(F)F)nc(N4CCOCC4)n3)CC2)CC1,binding,competition with immobilised ligand,1 µM,75
N[C@@H]1CCN(c2nccc(-c3cnn4ncccc34)n2)C1,binding,,1 µM,92
O=C(NCC1CCOCC1)c1n[nH]cc1NC(=O)c1c(F)cccc1F,binding,competition with immobilised ligand,1 µM,68
C[C@@H]1CCN(c2nccc(-c3cnn4ncccc34)n2)C1,binding,,1 µM,98
O=C(Nc1cccnn1)N1CC(C/C=C/c2cncc(Oc3ccc(C(F)(F)F)cn3)n2)C1,cell-free assay,competition with immobilised ligand,1 µM,82
CC1CCCN1c1nccc(-c2cnn3ncccc23)n1 (stereo not drawn),binding,,1 µM,94
N#Cc1ccc(Nc2ccc3[nH]c(=O)[nH]c3c2)c(Cl)c1,cell-free assay,competition with immobilised ligand,1 µM,95
F[C@@H]1CCN(c2nccc(-c3cnn4ncccc34)n2)C1,binding,,1 µM,100
CN(C)C(=O)Cn1cc(-c2nc(C3(c4ccc(-c5cnc(N)nc5)cc4)CC3)no2)cn1,cell-free assay,competition with immobilised ligand,1 µM,93
O=C(NCCCN1CCOCC1)c1ccc(Nc2ncc(Cl)c(-c3ccc(Cl)s3)n2)cc1,binding,competition with immobilised ligand,1 µM,97
CN(CCCC(F)(F)F)c1nccc(-c2cnn3ncccc23)n1,binding,,1 µM,100
O=C(c1ccc(Nc2ncc(Cl)c(-c3ccc(Cl)s3)n2)cc1)N1CCC(N2CCCC2)CC1,binding,competition with immobilised ligand,1 µM,93
Nc1cnc(N2CCc3cc(S(=O)(=O)Nc4c(F)cc(Cl)cc4F)cc(N4CCCC4=O)c32)nc1,cell-free assay,competition with immobilised ligand,1 µM,81
C[C@@H](c1ccc(-n2cnc3c(N)ncnc32)cc1)N1CCc2nn(C)c(Cc3ccccc3)c2C1=O,binding,competition with immobilised ligand,0.1 µM,100
c1cncc(-c2cccc(Nc3nccc(NC4CCCCC4)n3)c2)c1,binding,competition with immobilised ligand,10 µM,30
COc1cnc(Nc2cccc(S(N)(=O)=O)c2)nc1N1CCN(c2ccccc2)CC1,binding,competition with immobilised ligand,1 µM,65
CN(C)c1nccc(-c2cnn3ncccc23)n1,binding,,1 µM,100
O=C(O)c1cc(-c2ccc(C3CCNCC3)cc2)c2ccc(-c3ccc(C(F)(F)F)cc3)cc2c1,cell-free assay,competition with immobilised ligand,1 µM,86
